Screens: PubChem, several laboratories
Shown are actives, neighbours in structure and some others; about 2.5% of the full set was active somewhere.
DNMT1 inh = blocks human DNA methyltransferase DNMT1. P26358. DNMT1 molecular beacon, Hinp1I cleavage, fluorescence. inhibition (reported as % activation of signal), % at 10 µM. hit rate 0.83% among 360,000. AID 588458; in the data active = inhibition above about 50%
MBD2 inh = inhibitors of human MBD2 binding to methylated oligonucleotide; inhibition, % at 4.4 µM; AID 686964; TR-FRET; hit rate 0.31% among 370,000; Q9UBB5; in the data active = inhibition above about 13%
Target sequence (Q9UBB5 whole entry, looked up): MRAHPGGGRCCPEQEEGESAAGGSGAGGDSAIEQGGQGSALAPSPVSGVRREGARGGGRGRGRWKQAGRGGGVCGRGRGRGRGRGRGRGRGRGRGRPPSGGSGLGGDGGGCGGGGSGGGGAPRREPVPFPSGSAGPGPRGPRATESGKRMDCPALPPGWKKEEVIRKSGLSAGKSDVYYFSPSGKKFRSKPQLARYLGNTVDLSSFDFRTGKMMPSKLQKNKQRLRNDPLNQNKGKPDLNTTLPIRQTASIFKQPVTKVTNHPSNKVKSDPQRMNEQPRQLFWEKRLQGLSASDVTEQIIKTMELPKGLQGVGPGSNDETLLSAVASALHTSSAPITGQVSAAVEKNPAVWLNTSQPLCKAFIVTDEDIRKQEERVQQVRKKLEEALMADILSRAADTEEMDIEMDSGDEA
NS3 helicase inh = blocks Hepatitis C virus NS3 helicase unwinding. NS3 helicase DNA unwinding, Cy5 molecular beacon fluorescence. inhibition, % at 10.9 µM. hit rate 0.56% among 290,000. AID 1800;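 active = inhibition above the mean of all tested compounds plus 3 SD, set per campaign, cut at about 35% in these data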;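 note: 0% = DMSO wells and 100% = thioflavine S control wells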
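System: HCV NS3 helicase fragment; control set: DMSO and thioflavine S; technique: Cy5 fluorescence at 0 and 60 min, beacon hairpin quenching; reagent: beacon DNA duplex substrate plus ATP; replicates: singlicate; schedule: 1 h reaction at 25 °C, ATP-initiated; medium: MOPS buffer pH 6.5 with MgCl2, DTT, Tween20, BSA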
DSG3 Ab inh = blocks pemphigus antibody binding to human desmoglein-3; P32926; DSG3-coupled beads, scFv-anti-DSG3-GFP binding, flow cytometry; hits give low values; binding (percent of control), % at 10 µM; hit rate 0.48% among 310,000; AID 588358;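 active = binding more than 3 SD below its plate's average and above zero; inconclusive = below that plate limit but binding exactly zero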;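 note: hits lower antibody fragment binding to DSG3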
UHRF1 binding = blocks human UHRF1 binding to methylated DNA; UHRF1 binding to methylated oligo, TR-FRET; hit rate 0.75% among 370,000; AID 687016; inhibition, % at 4.4 µM; Q96T88; in the data active = inhibition above about 21%;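 note: UHRF1 SRA domain binding a hemimethylated CpG hairpin DNA probe; 0% = median of test compound wells and 100% = reference inhibitor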
SUMO1-SIM PPI = modulators of human SUMO1-mediated protein-protein interactions. SUMO1 binding to a labelled peptide, TR-FRET, 1 h. inhibition, % at 20 µM. hit rate 0.33% among 360,000; in the data active = inhibition above about 37%
Target sequence (P63165 whole entry, looked up): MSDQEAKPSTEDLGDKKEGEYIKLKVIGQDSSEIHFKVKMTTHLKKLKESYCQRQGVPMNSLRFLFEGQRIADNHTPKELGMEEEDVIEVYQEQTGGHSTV
* marks the source's active call; other numbers are inactive results; u = inconclusive; x = no result given; ! = repeats disagree.

SMILES	DNMT1 inh	MBD2 inh	NS3 helicase inh	DSG3 Ab inh	UHRF1 binding	SUMO1-SIM PPI
CN1CCN(C2CN(Cc3cn(Cc4ccc(C(F)(F)F)cc4)nn3)S(=O)(=O)C2)CC1 (stereo not given)	x	4	x	x	25*	1
Cc1ccc(Sc2ncccc2COC(=O)Nc2ccccc2)cc1	-2	0	-7	x	-1	2
COc1ccccc1-c1cc(C(=O)Nc2cccnc2Cl)no1	-4	2	4	x	1	47*
CC(=O)N(Nc1ccccc1)c1ccccc1	-1	3	-2	67*	-3	-1
CCN(CC)C1CCN(C(=O)c2ccc(OC3CCN(CCc4ccccc4)CC3)cc2)C1 (stereo not given)	-1	-10	-10	106	3	-3
Oc1ccccc1Oc1ncc(Br)c(N2CCOCC2)n1	2	1	-7	101	3	1
CN(C)c1ccc(C(c2ccc(N(C)C)cc2)C(O)c2ccccc2)cc1 (stereo not given)	-6	2	x	x	-1	-5
COCC(C)n1c(SCC(=O)NC(=O)NC2CCCC2)nc2ccccc2c1=O (stereo not given)	-2	5	x	103	2	0
CCCCN(CCCC)CCCNC(=O)C1CC(c2cc(C(F)(F)F)cc(C(F)(F)F)c2)=NO1 (stereo not given)	-2	-1	x	100	-1	0
O=C(c1ccc(-c2ccccc2)cc1)N1CCN(c2nc3ccccc3o2)CC1	6	4	-2	69*	2	6
Cn1ccnc1C(=O)c1cc(SCC(=O)NCc2ccccc2)nc2ccccc12	4	6	-14	98	26*	-16
CCN1CCCC1CNC(=O)C1CCN(C(=O)c2cc3sccc3n2Cc2ccc(F)cc2)CC1 (stereo not given)	0	2	-27	147	5	5
O=C1CSC(=S)N1/N=C/c1c(F)cccc1F	-6	1	8	x	-7	3
O=C(Cn1ncc2c3ccccc3n(Cc3ccccc3F)c2c1=O)NCCCN1CCCC1=O	0	-5	-6	u	2	2
CCSc1nnc(CCNS(=O)(=O)c2ccc(C(C)=O)cc2)n1C	1	4	2	105	-4	-2
CN1OC[C@@H]2CN(C(=O)C(C)(C)C)[C@H](c3cccc(-c4ccccc4)c3)C[C@@H]21	8	-3	x	106	0	4
O=C(CSc1nnnn1-c1ccccc1)Nc1nsc(-c2ccccc2)n1	-1	-6	-10	97	-1	1
Cc1cc(-c2n[nH]c(=S)n2/N=C/c2ccc(C)s2)n[nH]1	1	1	5	x	0	-3
CCC(C)N(C(=O)CSc1nncn1C)C1CCS(=O)(=O)C1 (stereo not given)	-1	4	x	117	1	0
Cc1nc2cc(N)ccc2n1C1CCCCC1	1	-1	-14	106	1	-4
COc1cc([C@H]2c3[nH]c4ccccc4c3C[C@H]3C(=O)N4[C@@H](c5cc(OC)c(OC)c(OC)c5)c5[nH]c6ccccc6c5C[C@H]4C(=O)N23)cc(OC)c1OC	52*	x	-20	105	x	13
Cc1nnsc1NC(=O)OCc1ccc(Cl)cc1Cl	-2	3	10	108	5	-1
COC(=O)Nc1ccc(S(=O)(=O)Nc2cc(C(F)(F)F)c[nH]c2=O)cc1	1	5	-3	89	-2	-1
Cc1cccc(N(C)c2cc(-c3ccc(F)cc3)nc3ccnn23)c1	11	-7	x	x	-2	0
O=C(CCN1C(=O)/C(=C/c2ccc(F)cc2)SC1=S)NC1C=CS(=O)(=O)C1 (stereo not given)	6	12	-9	60*	2	-26
SMILES	DNMT1 inh	MBD2 inh	NS3 helicase inh	DSG3 Ab inh	UHRF1 binding	SUMO1-SIM PPI
Cc1ccc(OCC(=O)Nc2c3c(nn2C(C)(C)C)CS(=O)(=O)C3)cc1	-2	0	-1	x	-2	2
C=CCc1c(C)c(C#N)c2nc3ccccc3n2c1N1CCCCC1	1	-6	-3	114	-2	-15
COC(=O)Cc1cc(=O)n2[nH]c(C)cc2n1	6	0	-2	100	1	-3
CCOC(=O)C1=C(COC(=O)[C@@H](NC(=O)c2cccc(C)c2)C(C)C)NC(=O)NC1C (stereo not given in full)	4	3	x	134	21*	7
Cc1ccn2cc(-c3ccc4c(c3)NC(=O)CO4)nc2c1	1	3	-7	94	-4	54*
Cc1c(CCC(=O)O)c(=O)oc2c(C)c3occ(-c4ccc(Br)cc4)c3cc12	12	-1	15	115	1	52*
O=C(CCl)N1CCN(CC(=O)N2CCCC2)CC1	-2	-4	-3	117	21*	4
COc1cc(C)ccc1OCc1cc(C(=O)NC(c2ccccn2)C(F)(F)F)no1 (stereo not given)	2	1	x	79*	-1	0
Cc1ccc(CNC(=O)CN2C(C)CCCC2C)cc1 (stereo not given)	-2	-2	4	102	49*	-2
CCCC(=O)OCCNc1cc(Sc2nc3ccccc3[nH]2)c2nonc2c1[N+](=O)[O-]	-14	-6	-57	96	-14	-24
O=C1C(=O)N(c2nccs2)C(c2ccccc2)/C1=C(\O)c1ccc2c(c1)OCCO2 (stereo not given)	3	x	33	109	x	-1
Cc1cc2c(cc1C)C(=O)CCC2	-3	1	x	101	24*	0
O=C(COC(=O)/C=C/c1cccs1)Nc1cccc(S(=O)(=O)N2CCCC2)c1	-6	-1	-8	94	1	-9
CN(C)S(=O)(=O)c1ccc(C(=O)Nc2nc(-c3cc4ccccc4o3)cs2)cc1	-6	-6	7	96	-4	-4
COc1ccccc1-c1ocnc1C(=O)Nc1ccc(N2CCOCC2)cc1N1CCOCC1	0	-5	-2	96	74*	0
Cc1ccc(S(=O)(=O)Nc2ccc(Nc3nccn4c(-c5cccc(OC(F)(F)F)c5)cnc34)cc2)cc1	-23	1	x	x	90*	1
CC1=CC(C)(C)N2C(=O)C3(C(C#N)=C(N)OC4=C3C(=O)CC(C)(C)C4)c3cccc1c32 (stereo not given)	x	12	2	x	21*	x
CC(C)[N+]1=C2C=CC=CC=C2SC12C([N+](=O)[O-])=CC(=[N+]([O-])[O-])C=C2[N+](=O)[O-] (stereo not given)	34	0	3	66*	2	-24
CC(C)(C)c1ccc(C2C(C#N)=C(N)Oc3n[nH]c(-c4cccnc4)c32)cc1 (stereo not given)	10	0	4	15*	-9	-1
c1ccc2c(c1)ccc1ncccc12	5	-8	-6	87	-4	2
CCCCC(=O)Nc1cccc(C(C)O)c1 (stereo not given)	x	-1	4	x	0	x
Cn1c(SCC(=O)c2c(N)n(C)c(=O)n(C)c2=O)nnc1-c1ccccc1	2	3	6	107	2	0
CC(=O)Nc1ccc(S(=O)(=O)NCc2ccc3c(c2)cc(C)n3C)cc1	-16	-11	-17	80*	0	-25
